The results in this text go back to ChEMBL document CHEMBL1122461, “Antiviral compounds. 1. Structure-activity relationship of some antiviral enediones derived from aldehydo sugars” (1983).

The subject of assay [1] is BSC-1. Kind of assay: Inhibition of cellular DNA synthesis in BSCL cells at the dose of 17.0 ug/mL. In kind it is functional, Cercopithecidae. To be noted: Chlorocebus aethiops. In short, it runs like this:
(§1)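 HSV-1-infected BSC1 cells labelled with [3H]thymidine (2 μCi/mL) from 3 h post-infection and harvested at 22 h. Lysed with 1% SDS and 0.3 mg/mL Pronase for 5 h at 37 °C. DNA banded on CsCl gradient (pH 8.0, 35000 rpm, 20 °C, 48 h). TCA-precipitable radioactivity in viral and cellular DNA peaks is summed and expressed as % of infected untreated culture.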

In assay [2] the test system is Human alphaherpesvirus 1. Kind of assay: Antiviral activity against HSV-1 (Herpes simplex virus). In kind it is functional. In short, it runs like this:
(§2)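 Disk-diffusion gradient assay. BSC1 (M199) or Vero (RPMI) monolayers with 10% inactivated calf serum are infected to give confluent plaques. They are overlaid with Eagle's/1% agar/5% calf serum. A 5-mm paper disk soaked in compound (5 mg/mL in DMSO) is placed centrally, then 3–4 days at 37 °C, fix and stain. Diameter of the destroyed central zone = toxicity. Plaque-free diameter minus toxic diameter = antiviral activity.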

For assay [3], the system named is Human alphaherpesvirus 1. Nature of the assay: Growth inhibition against HSV-1 virus in BSCL cells at the dose of 17.0 ug/mL and 22h time of treatment. In kind it is functional. The following applies: Human alphaherpesvirus 1, BSCL. In short, it runs like this:
(§3)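 HSV-1 grown 22 h in BSC1 cells in the presence of compound after infection at 1 pfu/cell (1 h, 37 °C, wash, medium with 2% calf serum). Virus yield is titred by plaque assay on agar overlay: 4 days at 37 °C, crystal violet stain, plaque count. Reported as % inhibition of virus growth.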

Assay [4] relates to Human alphaherpesvirus 1. Nature of the assay: Inhibition of viral DNA synthesis in HSV-1 virus at the dose of 17.0 ug/mL. In kind it is functional. In short, it runs like this:
as §1

The subject of the next assay is Semliki Forest virus. Kind of assay: Antiviral activity against forest virus. In kind it is functional. In short, it runs like this: as §2
The test system of a further assay is Vaccinia virus. Nature of the assay: Antiviral activity against Vaccinia virus. Set-up: unit not given here. In kind it is functional, Orthopoxvirus vaccinia. In short, it runs like this:
as §2

Another assay concerns Vero. Kind of assay: Cytotoxicity against BSCL and Vero cells. In kind it is functional, Chlorocebus sabaeus. In short, it runs like this:
as §2

Assay [5] deals with BSC-1. Nature of the assay: Inhibition of cellular DNA synthesis in BSCL cells at the dose of 1.4 ug/mL. In kind it is functional, Cercopithecidae. To be noted: Chlorocebus aethiops. In short, it runs like this:
as §1

Assay [6] has as its system Human alphaherpesvirus 1. Kind of assay: Inhibition of viral DNA synthesis in HSV-1 virus at the dose of 1.4 ug/mL. In kind it is functional. In short, it runs like this: as §1
Assay [7] relates to Human alphaherpesvirus 1. Nature of the assay: Growth inhibition against HSV-1 virus in BSCL cells at the dose of 1.4 ug/mL and 22h time of treatment. In kind it is functional. The following applies: Human alphaherpesvirus 1, BSCL. In short, it runs like this: as §3
The subject of assay [8] is BSC-1. Kind of assay: Inhibition of cellular DNA synthesis in BSCL cells at the dose of 0.8 ug/mL. In kind it is functional, Cercopithecidae. The following applies: Chlorocebus aethiops. In short, it runs like this:
as §1

Assay [9] has as its system Human alphaherpesvirus 1. Kind of assay: Growth inhibition against HSV-1 virus in BSCL cells at the dose of 0.8 ug/mL and 22h time of treatment. In kind it is functional. To be noted: Human alphaherpesvirus 1, BSCL. In short, it runs like this:
as §3

In assay [10] the test system is Human alphaherpesvirus 1. Nature of the assay: Inhibition of viral DNA synthesis in HSV-1 virus at the dose of 0.8 ug/mL. In kind it is functional. In short, it runs like this:
as §1

A word on the inhibition: it is how much of the control response was suppressed.

As to `CC(=O)C(=C[C@@H]1O[C@H](c2ccccc2)O[C@@H]2CO[C@@H](c3ccccc3)O[C@@H]12)C(C)=O`, the inhibition at 17 µg/mL amounted to 80.7% in the assay on BSC-1 [1], 95.5% in the assay with Human alphaherpesvirus 1 [3] and 50.9% in the assay on Human alphaherpesvirus 1 [4]. Also, the Antiviral activity stood at 11 mm with Human alphaherpesvirus 1 [2], 0 mm in the assay with Semliki Forest virus and 5 with Vaccinia virus. The Cytotoxicity with Vero was 10 mm.

As for `CC(=O)OCC(OC(C)=O)C(OC(C)=O)C(OC(C)=O)C(C=C(C(C)=O)C(C)=O)OC(C)=O` (stereo unspecified), the Antiviral activity with Human alphaherpesvirus 1 [2] amounted to 1 mm; in the assay on Semliki Forest virus it was 0 mm; in the assay on Vaccinia virus, 3. In the assay on Vero, the Cytotoxicity is listed as 8 mm.

As for `CC(=O)/C(=C\[C@@H]1O[C@H](c2ccccc2)O[C@@H]2CO[C@@H](c3ccccc3)O[C@@H]12)C(=O)c1ccccc1`, the Antiviral activity is listed as 12 mm in the assay with Human alphaherpesvirus 1 [2], 0 mm in the assay with Semliki Forest virus and 8 in the assay with Vaccinia virus. The same compound showed a Cytotoxicity in the assay on Vero of 14 mm.

Take `CC(=O)OC(C=C(C(C)=O)C(C)=O)C(OC(=O)c1ccccc1)C(COC(=O)c1ccccc1)OC(C)=O` (stereo unspecified): the values for the Antiviral activity with Human alphaherpesvirus 1 [2], in the assay with Semliki Forest virus and in the assay on Vaccinia virus were 4 mm, 4 mm and 6, respectively. Besides, the Cytotoxicity in the assay with Vero is 2 mm.

In the case of `CC(=O)OCC(OC(C)=O)C(OC(C)=O)C(C=C(C(C)=O)C(C)=O)OC(C)=O` (stereo unspecified), the Antiviral activity was found to be 11 mm in the assay with Human alphaherpesvirus 1 [2], 0 mm in the assay on Semliki Forest virus and 0 in the assay on Vaccinia virus. The Cytotoxicity in the assay on Vero was 13 mm.

For `O=C1OCC/C1=C\[C@@H]1O[C@H](c2ccccc2)O[C@@H]2CO[C@@H](c3ccccc3)O[C@@H]12`, the Antiviral activity is on record as 0 mm in the assay with Human alphaherpesvirus 1 [2], 0 mm with Semliki Forest virus and 14 in the assay on Vaccinia virus. In addition, the Cytotoxicity with Vero is listed as 3 mm.

Consider `CC(=O)/C(=C\[C@@H]1O[C@H](c2ccccc2)O[C@H](CC(=O)Oc2ccccc2)[C@H]1C(=O)Oc1ccccc1)C(=O)Nc1ccccc1`, for which the values for the Antiviral activity in the assay on Human alphaherpesvirus 1 [2], with Semliki Forest virus and in the assay on Vaccinia virus were 2 mm, 0 mm and 9, respectively. For the same compound, the Cytotoxicity with Vero is 4 mm.

As for `O=C[C@@H]1O[C@H](c2ccccc2)O[C@@H]2CO[C@@H](c3ccccc3)O[C@@H]12`, the Antiviral activity was determined as 8 mm with Human alphaherpesvirus 1 [2], 6 mm in the assay with Semliki Forest virus and 12 in the assay on Vaccinia virus. In addition, in the assay with Vero, the Cytotoxicity was 8 mm.

Regarding `Nc1ccn([C@@H]2O[C@H](CO)[C@@H](O)[C@@H]2O)c(=O)n1` [CYTARABINE], the inhibition at 1.4 µg/mL in the assay on BSC-1 [5] came to 38.3%; with Human alphaherpesvirus 1 [6], 0%; in the assay on Human alphaherpesvirus 1 [7], 93.6%.

With `O=c1[nH]c(=O)n([C@H]2C[C@H](O)[C@@H](CO)O2)cc1I` [IDOXURIDINE], the results for the inhibition at 0.8 µg/mL in the assay with BSC-1 [8], in the assay on Human alphaherpesvirus 1 [9] and in the assay with Human alphaherpesvirus 1 [10] were 21.5%, 71.3% and 31.1%, respectively.
